Test results reported in ChEMBL document CHEMBL2069244 (Bioorg Med Chem Lett, 2012).
The source made the active and inactive calls. The rule behind the calls is not given here.

Experiments:
Mus musculus [1] = experiment: Anticonvulsant activity in mouse assessed as protection against maximal electroshock-induced seizures at 30 mg/kg, ip after 0.5 hrs; type: functional, organism-based; parameters: dose 30 mg/kg
How it was run: (§1)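 Mice dosed ip in 30% polyethylene glycol. Corneas pretreated with 1% tetracaine, then 60 Hz alternating current (50 mA) applied for 0.2 s via corneal electrodes. Protection means absence of the hindlimb tonic extensor component. Scored as number protected/number tested.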

Mus musculus [2] = experiment: Anticonvulsant activity in mouse assessed as protection against maximal electroshock-induced seizures at 100 mg/kg, ip after 4 hrs; type: functional, organism-based; parameters: dose 100 mg/kg; how it was run: as §1
Mus musculus [3] = experiment: Anticonvulsant activity in mouse assessed as protection against maximal electroshock-induced seizures at 100 mg/kg, ip after 0.5 hrs; type: functional, organism-based; parameters: dose 100 mg/kg; how it was run: as §1
Mus musculus [4] = experiment: Anticonvulsant activity in mouse assessed as protection against maximal electroshock-induced seizures at 300 mg/kg, ip after 0.5 hrs; type: functional, organism-based; parameters: dose 300 mg/kg; how it was run: as §1
Mus musculus [5] = experiment: Anticonvulsant activity in mouse assessed as protection against maximal electroshock-induced seizures at 300 mg/kg, ip after 4 hrs; type: functional, organism-based; parameters: dose 300 mg/kg; how it was run: as §1
Mus musculus [6] = experiment: Anticonvulsant activity in mouse assessed as protection against maximal electroshock-induced seizures at 30 mg/kg, ip after 4 hrs; type: functional, organism-based; parameters: dose 30 mg/kg; how it was run: as §1
Mus musculus [7] = experiment: Anticonvulsant activity in mouse assessed as protection against subcutaneous pentylenetetrazole-induced seizures at 30 mg/kg, ip after 0.5 hrs; type: functional, organism-based; parameters: dose 30 mg/kg
Mus musculus [8] = experiment: Anticonvulsant activity in mouse assessed as protection against subcutaneous pentylenetetrazole-induced seizures at 100 mg/kg, ip after 0.5 hrs; type: functional, organism-based; parameters: dose 100 mg/kg
Mus musculus [9] = experiment: Anticonvulsant activity in mouse assessed as protection against subcutaneous pentylenetetrazole-induced seizures at 300 mg/kg, ip after 0.5 hrs; type: functional, organism-based; parameters: dose 300 mg/kg
Mus musculus [10] = experiment: Anticonvulsant activity in mouse assessed as protection against subcutaneous pentylenetetrazole-induced seizures at 30 mg/kg, ip after 4 hrs; type: functional, organism-based; parameters: dose 30 mg/kg
Mus musculus [11] = experiment: Anticonvulsant activity in mouse assessed as protection against subcutaneous pentylenetetrazole-induced seizures at 100 mg/kg, ip after 4 hrs; type: functional, organism-based; parameters: dose 100 mg/kg
Mus musculus [12] = experiment: Anticonvulsant activity in mouse assessed as protection against subcutaneous pentylenetetrazole-induced seizures at 300 mg/kg, ip after 4 hrs; type: functional, organism-based; parameters: dose 300 mg/kg
Mus musculus [13] = experiment: Anticonvulsant activity in mouse assessed as peak time to protect against electrically-induced seizure at 100 mg/kg, ip by 6Hz psychomotor seizure test; type: functional; details: route intraperitoneal
How it was run: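 Mice dosed ip in 30% polyethylene glycol, then given a 6 Hz, 32 mA corneal stimulus. Animals lacking the minimal clonic phase and stereotyped automatistic behaviours count as protected. Data are number protected/number tested at each time after dosing.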

Mus musculus [14] = experiment: Protective index, ratio of TD50 for neurotoxicity in ip dosed mouse to ED50 for anticonvulsant activity in mouse by 6Hz psychomotor seizure test; type: functional
How it was run: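 Mice dosed ip in 30% polyethylene glycol. TD50 comes from rotorod toxicity at 6 rpm (three falls in 1 min). ED50 comes from 6 Hz, 32 mA seizure protection. Both are from probit analysis with 95% confidence intervals, and the index is TD50/ED50.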

Mus musculus [15] = experiment: Anticonvulsant activity in ip dosed mouse assessed as protection against 32mA-induced seizure measured after 0.25 to 0.5 hrs by 6Hz psychomotor seizure test
Mus musculus [16] = experiment: Anticonvulsant activity in mouse assessed as protection against maximal electroshock-induced seizures at 100 mg/kg, ip after 0.25 hrs; type: functional, organism-based; parameters: dose 100 mg/kg; how it was run: as §1
Mus musculus [17] = experiment: Anticonvulsant activity in mouse assessed as protection against maximal electroshock-induced seizures at 100 mg/kg, ip after 1 hrs; type: functional, organism-based; parameters: dose 100 mg/kg; how it was run: as §1
Mus musculus [18] = experiment: Neurotoxicity in mouse at 100 mg/kg, ip after 0.25 hrs by 6Hz psychomotor seizure test; type: toxicity, organism-based; parameters: dose 100 mg/kg, route intraperitoneal; details: in vivo
How it was run: (§2)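 Mice dosed ip in 30% polyethylene glycol and placed on a rotorod at 6 rpm. An animal is scored toxic if it falls off three times within 1 min.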

Mus musculus [19] = experiment: Neurotoxicity in mouse at 100 mg/kg, ip after 0.5 hrs by 6Hz psychomotor seizure test; type: toxicity, organism-based; parameters: dose 100 mg/kg, route intraperitoneal; details: in vivo; how it was run: as §2
Mus musculus [20] = experiment: Neurotoxicity in mouse at 100 mg/kg, ip after 1 hrs by 6Hz psychomotor seizure test; type: toxicity, organism-based; parameters: dose 100 mg/kg, route intraperitoneal; details: in vivo; how it was run: as §2
Mus musculus [21] = experiment: Neurotoxicity in mouse at 100 mg/kg, ip after 2 hrs by 6Hz psychomotor seizure test; type: toxicity, organism-based; parameters: dose 100 mg/kg, route intraperitoneal; details: in vivo; how it was run: as §2
Mus musculus [22] = experiment: Neurotoxicity in mouse at 100 mg/kg, ip after 4 hrs by 6Hz psychomotor seizure test; type: toxicity, organism-based; parameters: dose 100 mg/kg, route intraperitoneal; details: in vivo; how it was run: as §2

Row | Structure (SMILES) | Activity (Mus musculus [1]) | Activity (Mus musculus [2]) | Activity (Mus musculus [3]) | Activity (Mus musculus [4]) | Activity (Mus musculus [5]) | Activity (Mus musculus [6]) | Activity (Mus musculus [7]) | Activity (Mus musculus [8]) | Activity (Mus musculus [9]) | Activity (Mus musculus [10]) | Activity (Mus musculus [11]) | Activity (Mus musculus [12]) | Time (Mus musculus [13]) | Ratio TD50/ED50 (Mus musculus [14]) | ED50 (Mus musculus [15]) | further results
1 | CC(C)c1cc(C(O)C(F)(F)F)cc(Br)c1O (centres undefined) | inactive | inactive | inactive | inactive | inactive | inactive | inactive | inactive | inactive | inactive | inactive | inactive | 0.5 h | 3.6 | 112 mg/kg | –
2 | CCC(C)c1cc(C(O)C(F)(F)F)cc(Br)c1O (centres undefined) | inactive | inactive | inactive | Active | inactive | inactive | inactive | inactive | inactive | inactive | inactive | inactive | 0.5 h | 1.7 | – | Activity (Mus musculus [16]): inactive; Activity (Mus musculus [17]): inactive
3 | CCC(C)c1cc(C(O)C(F)(F)F)cc(C(C)CC)c1O (centres undefined) | – | – | – | – | – | – | – | – | – | – | – | – | – | – | 73 mg/kg | –
4 | CCC(C)c1cc(C(O)C(F)(F)F)ccc1O (centres undefined) | inactive | inactive | inactive | Active | inactive | inactive | inactive | inactive | Active | inactive | inactive | inactive | 0.5 h | 1.6 | 53.9 mg/kg | –
5 | CCCc1cc(C(O)C(F)(F)F)cc(Br)c1O (centres undefined) | inactive | inactive | inactive | inactive | inactive | inactive | inactive | inactive | inactive | inactive | inactive | inactive | – | – | – | Activity (Mus musculus [18]): Non-toxic; Activity (Mus musculus [19]): Non-toxic; Activity (Mus musculus [20]): Non-toxic; Activity (Mus musculus [21]): Non-toxic; Activity (Mus musculus [22]): Non-toxic
